For assay [1], the target named is T1, Rho guanine nucleotide exchange factor 1 (Homo sapiens) (UniProt Q92888).
T1 sequence (whole entry): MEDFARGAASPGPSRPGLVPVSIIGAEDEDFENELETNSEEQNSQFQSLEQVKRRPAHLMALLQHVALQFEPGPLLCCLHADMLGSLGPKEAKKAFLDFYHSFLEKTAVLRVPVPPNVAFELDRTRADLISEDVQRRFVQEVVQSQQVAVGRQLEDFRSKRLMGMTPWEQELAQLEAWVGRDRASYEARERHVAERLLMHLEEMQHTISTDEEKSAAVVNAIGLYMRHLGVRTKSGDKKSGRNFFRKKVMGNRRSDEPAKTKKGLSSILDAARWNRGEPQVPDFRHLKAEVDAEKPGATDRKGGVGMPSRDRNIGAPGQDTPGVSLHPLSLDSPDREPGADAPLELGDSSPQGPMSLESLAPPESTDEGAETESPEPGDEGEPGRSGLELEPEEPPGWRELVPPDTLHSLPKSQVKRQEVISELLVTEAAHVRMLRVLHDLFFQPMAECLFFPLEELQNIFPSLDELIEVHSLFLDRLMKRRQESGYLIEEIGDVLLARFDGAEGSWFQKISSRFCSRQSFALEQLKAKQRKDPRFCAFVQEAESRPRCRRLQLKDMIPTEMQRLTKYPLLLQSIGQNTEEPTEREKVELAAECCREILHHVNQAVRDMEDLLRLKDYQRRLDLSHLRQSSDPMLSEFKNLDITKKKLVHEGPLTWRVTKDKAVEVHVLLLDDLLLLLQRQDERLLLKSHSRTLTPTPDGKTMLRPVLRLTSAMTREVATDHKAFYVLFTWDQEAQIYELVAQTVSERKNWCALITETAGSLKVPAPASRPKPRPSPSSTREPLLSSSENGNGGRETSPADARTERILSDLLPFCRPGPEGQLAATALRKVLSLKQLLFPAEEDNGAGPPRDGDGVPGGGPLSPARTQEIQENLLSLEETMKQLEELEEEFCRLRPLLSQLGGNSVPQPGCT
Put plainly: Inhibition of p115 DHPH22 domain (395 to 766 residues) (unknown origin) interaction with GDP-loaded His-tagged RhoA F25N mutant (1 to 180 residues) assessed as reduction in BODIPY-GTP-GDP exchange at 200 uM pretreated for 30 mins followed by RhoA addition by fluorescence based spectrophotometric method relative to control.

Assay [2] has as its target T2, Neuroepithelial cell-transforming gene 1 protein (Homo sapiens) (UniProt Q7Z628).
T2 sequence (whole entry): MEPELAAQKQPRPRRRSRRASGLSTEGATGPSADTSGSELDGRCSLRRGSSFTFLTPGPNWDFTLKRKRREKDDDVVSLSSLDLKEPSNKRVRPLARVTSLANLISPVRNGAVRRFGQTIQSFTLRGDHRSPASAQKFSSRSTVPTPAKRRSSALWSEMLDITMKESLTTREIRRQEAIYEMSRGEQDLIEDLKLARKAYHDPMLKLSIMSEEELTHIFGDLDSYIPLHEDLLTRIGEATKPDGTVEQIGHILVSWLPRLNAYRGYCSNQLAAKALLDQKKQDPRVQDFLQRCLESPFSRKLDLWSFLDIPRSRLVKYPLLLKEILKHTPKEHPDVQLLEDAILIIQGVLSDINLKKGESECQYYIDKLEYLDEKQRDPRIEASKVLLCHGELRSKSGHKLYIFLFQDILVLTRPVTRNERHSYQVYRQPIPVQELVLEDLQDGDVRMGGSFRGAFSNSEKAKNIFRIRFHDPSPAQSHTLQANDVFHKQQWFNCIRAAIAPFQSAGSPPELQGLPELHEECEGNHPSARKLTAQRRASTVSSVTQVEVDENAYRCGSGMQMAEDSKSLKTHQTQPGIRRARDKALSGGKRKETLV
Kind of assay: Inhibition of Net1 (149 to 501 residues) (unknown origin) interaction with GDP-loaded His-tagged RhoA F25N mutant (1 to 180 residues) assessed as reduction in BODIPY-GTP-GDP exchange at 200 uM pretreated for 30 mins followed by RhoA addition by fluorescence based spectrophotometric method relative to control.

The target of assay [3] is Rho guanine nucleotide exchange factor 1 (Homo sapiens, UniProt Q92888, F25N). Kind of assay: Inhibition of p115 DHPH22 domain (395 to 766 residues) (unknown origin) interaction with GDP-loaded His-tagged RhoA F25N mutant (1 to 180 residues) assessed as reduction in BODIPY-GTP-GDP exchange pretreated for 30 mins followed by RhoA addition by fluorescence based spectrophotometric method.

Assay [4] concerns the target Neuroepithelial cell-transforming gene 1 protein (Homo sapiens, UniProt Q7Z628, F25N). Kind of assay: Inhibition of Net1 (149 to 501 residues) (unknown origin) interaction with GDP-loaded His-tagged RhoA F25N mutant (1 to 180 residues) assessed as reduction in BODIPY-GTP-GDP exchange pretreated for 30 mins followed by RhoA addition by fluorescence based spectrophotometric method. Put shortly:
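Exchange is started with 0.1 μM GDP-loaded His-RhoA F25N (1−180). Fluorescence (ex 480/em 540 nm) is read every minute, and initial rate is taken over the first 15 min. Controls are run with and without GEF.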

pIC50: −log10 of the molar value.

As to `COc1cc(C)c2c(c1)Oc1c(cc(OC)cc1C(=O)O)OC2=O`, the inhibition in assay [1] was found to be 1%; in assay [2] it was 5%.

Take `COc1cc(C)c2c(c1C=O)Oc1c(c(C)c(O)c3c1C(O)OC3=O)OC2=O` (stereo unspecified) [STICTIC ACID]: the inhibition in assay [1] was determined as 50.5%. Also, the pIC50 in assay [3] was 3.73.

`C=CCC/C=C/C#CC#CCCCCCC[C@H]1C(=O)O[C@H](C)[C@@H]1OC(C)=O`: in assay [1], the inhibition is 10%.

In the case of `CN1CCc2cc3c(c4c2c1cc1ccccc14)OCO3` [DEHYDROROEMERINE], the figures for the inhibition in assay [1] and in assay [2] were 21% and 83%, respectively. Besides, in assay [4], the pIC50 was 3.92.

Take `COc1c(O)cc2c3c(cc4ccccc4c13)NC(=O)C2=O`: the inhibition in assay [1] was determined as 0%; in assay [2] it was 4%.

As for `C=CCC/C=C\C#CC#CCCCCCC[C@H]1C(=O)O[C@H](C)[C@@H]1OC(C)=O`, in assay [1], the inhibition stood at 0%.

For the compound `C=CCC/C=C\C#CC#CCCCCCCC1=C[C@@H](C)OC1=O`, the inhibition in assay [1] was 0%.

Take `C=CCC/C=C/C#CC#CCCCCCCCC(=O)O`: the inhibition in assay [1] was 0%.

Turning to `C=CCC/C=C/C#CC#CCCCCCCCC[C@H]1C(=O)O[C@H](C)[C@@H]1OC(C)=O`, the inhibition in assay [1] turned out to be 0%.

On to `COc1c(O)cc2c3c(cc4c(O)cccc4c13)NC2=O`, for which the inhibition in assay [1] is 0%; in assay [2] it was 5%.

Broadly, the inhibition is the share of the control response that was lost under treatment. The term pIC50 denotes the negative decadic logarithm of the IC50, by convention in mol/L.

Source of the values: ChEMBL document CHEMBL4145642, “Natural Inhibitors of the RhoA-p115 Complex from the Bark of Meiogyne baillonii” (J Nat Prod, 2018).
